Assay results: ChEMBL document CHEMBL4138242, “Synthesis and antibacterial evaluation of novel cationic chalcone derivatives possessing broad spectrum antibacterial activity” (Eur J Med Chem, 2018)
Calls of active or inactive are those of the source. The calls are words filed in the database; no cut-off is given here.

What was measured:
[1] = test system: Staphylococcus aureus; assay: Antibacterial activity against methicillin-resistant Staphylococcus aureus clinical isolate 0831010 after 16 to 20 hrs by broth microdilution method; format: functional
Outline: (§1)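 CLSI broth microdilution in Mueller-Hinton broth. A 4-6 h culture was diluted to about 10⁶ CFU/mL and mixed 1:1 with compound dilutions prepared at 256 to 0.5 µg/mL from aqueous stocks. Plates were incubated at 37 °C for 16-20 h and read visually for MIC. Each concentration was run in duplicate, and the experiment was repeated at least twice. Vancomycin and meropenem were comparators.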

[2] = test system: Escherichia coli; assay: Antibacterial activity against drug-resistant NDM1 producing Escherichia coli clinical isolate 1460 after 16 to 20 hrs by broth microdilution method; format: functional; outline: as §1
[3] = test system: Staphylococcus aureus; assay: Antibacterial activity against methicillin-resistant Staphylococcus aureus clinical isolate 20131012632sau after 16 to 20 hrs by broth microdilution method; format: functional; outline: as §1
[4] = test system: Staphylococcus aureus; assay: Bactericidal activity against methicillin-resistant Staphylococcus aureus in presence of 50% sheep blood after 20 to 24 hrs; format: functional; conditions: read-out: MBC99.9
Outline: (§2)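 MRSA at 10⁵ CFU/mL in 50% MHB plus 50% sheep serum, plasma or defibrinated blood; serum and plasma were obtained by centrifugation at 3,500 rpm for 10 min. Aqueous dilutions prepared at 512-4 µg/mL were added 1:3 to the suspension and incubated for 20-24 h at 37 °C. Well contents (20 µL) were plated on MHA for 20-24 h, and MBC was the concentration giving no colonies.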

[5] = test system: Escherichia coli; assay: Antibacterial activity against Escherichia coli ATCC 25922 after 16 to 20 hrs by broth microdilution method; format: functional
Outline: (§3)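 Broth microdilution per CLSI. Bacteria grown 4-6 h (about 10⁸ CFU/mL), then diluted to about 10⁶ CFU/mL. Medium: Mueller-Hinton broth, except Luria-Bertani broth for E. coli. Compounds in sterile water, twofold series 256-0.5 µg/mL, mixed 1:1 with inoculum, 37 °C for 16-20 h. MIC is the lowest concentration without visible growth. Duplicate wells; experiment repeated at least twice.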

[6] = test system: Staphylococcus aureus; assay: Disruption of 24 hrs cultured Staphylococcus aureus ATCC 29213 biofilm assessed as decrease in cell viability in biofilm after 24 hrs by crystal violet staining-based assay; format: functional, organism-based
[7] = test system: Klebsiella pneumoniae; assay: Antibacterial activity against drug-resistant carbapenemase producing Klebsiella pneumoniae clinical isolate KP-14-45 after 16 to 20 hrs by broth microdilution method; format: functional; outline: as §1
[8] = test system: Escherichia coli; assay: Antibacterial activity against drug-resistant NDM1 producing Escherichia coli clinical isolate Ecl-13-62 after 16 to 20 hrs by broth microdilution method; format: functional; outline: as §1
[9] = test system: Klebsiella pneumoniae; assay: Antibacterial activity against drug-resistant carbapenemase producing Klebsiella pneumoniae clinical isolate KP-14-8 after 16 to 20 hrs by broth microdilution method; format: functional; outline: as §1
[10] = test system: Staphylococcus aureus; assay: Antibacterial activity against methicillin-resistant Staphylococcus aureus clinical isolate 1208143 after 16 to 20 hrs by broth microdilution method; format: functional; outline: as §1
[11] = test system: Escherichia coli; assay: Antibacterial activity against drug-resistant NDM1 producing Escherichia coli clinical isolate EA-14-61 after 16 to 20 hrs by broth microdilution method; format: functional; outline: as §1
[12] = test system: Staphylococcus aureus; assay: Disruption of 24 hrs cultured Staphylococcus aureus ATCC 29213 biofilm assessed as cell viability in biofilm at 64 ug/ml after 24 hrs by crystal violet staining-based assay (reference value: 15.96 log10CFU/ml); format: functional
[13] = test system: Staphylococcus aureus; assay: Disruption of 24 hrs cultured Staphylococcus aureus ATCC 29213 biofilm assessed as cell viability in biofilm at 16 ug/ml after 24 hrs by crystal violet staining-based assay (reference value: 15.96 log10CFU/ml); format: functional
[14] = test system: Staphylococcus aureus; assay: Antibacterial activity against methicillin-resistant Staphylococcus aureus clinical isolate 0906202 after 16 to 20 hrs by broth microdilution method; format: functional; outline: as §1
[15] = test system: Staphylococcus aureus; assay: Antibacterial activity against methicillin-resistant Staphylococcus aureus clinical isolate 1-may after 16 to 20 hrs by broth microdilution method; format: functional; outline: as §1
[16] = test system: Staphylococcus aureus; assay: Bactericidal activity against methicillin-resistant Staphylococcus aureus in presence of 50% sheep serum after 20 to 24 hrs; format: functional; conditions: read-out: MBC99.9; outline: as §2
[17] = test system: Staphylococcus aureus; assay: Disruption of 24 hrs cultured Staphylococcus aureus ATCC 29213 biofilm assessed as cell viability in biofilm at 128 ug/ml after 24 hrs by crystal violet staining-based assay (reference value: 15.96 log10CFU/ml); format: functional
[18] = test system: Staphylococcus aureus; assay: Induction of cytoplasmic membrane depolarization in Staphylococcus aureus ATCC 29213 at 10 to 20 ug/ml measured every 2 mins for 12 mins by DiSC35 dye-based fluorescence assay; format: functional, organism-based
Outline: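 Mid-log cells (~10⁸ CFU/mL) were suspended in PBS (S. aureus) or HEPES/glucose/KCl with EDTA (E. coli). They were preloaded with DiSC3(5) for 30 min (S. aureus) or 40 min (E. coli), and baseline fluorescence was read for 8 min. Compound was added to 20 µg/mL final, and fluorescence (ex 622/em 670 nm) was read every 2 min for 12 min. Water served as control.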

[19] = test system: Klebsiella pneumoniae; assay: Antibacterial activity against drug-resistant carbapenemase producing Klebsiella pneumoniae clinical isolate KP-14-3 after 16 to 20 hrs by broth microdilution method; format: functional; outline: as §1
[20] = test system: Klebsiella pneumoniae; assay: Antibacterial activity against drug-resistant carbapenemase producing Klebsiella pneumoniae clinical isolate KP-14-18 after 16 to 20 hrs by broth microdilution method; format: functional; outline: as §1
[21] = test system: Staphylococcus aureus; assay: Bactericidal activity against Staphylococcus aureus ATCC 29213 preincubated with 50% sheep plasma at 512 ug/ml for 3 to 6 hrs followed by compound serial dilution and subsequent bacterial inoculation measured after 20 to 24 hrs; format: functional; conditions: read-out: MBC99.9
Outline: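 Compound at 512 µg/mL in 50% water/50% sheep plasma, preincubated at 37 °C for 0, 3 or 6 h. Then serially diluted (256-4 µg/mL) and combined 50:150 µL with S. aureus at 10⁵ CFU/mL, 37 °C for 20-24 h. MBC determined by plating; three parallel samples.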

[22] = test system: Klebsiella pneumoniae; assay: Antibacterial activity against drug-resistant carbapenemase producing Klebsiella pneumoniae clinical isolate EC-13-23 after 16 to 20 hrs by broth microdilution method; format: functional; outline: as §1
[23] = test system: Staphylococcus aureus; assay: Disruption of 24 hrs cultured Staphylococcus aureus ATCC 29213 biofilm assessed as cell viability in biofilm at 2 ug/ml after 24 hrs by crystal violet staining-based assay (reference value: 15.96 log10CFU/ml); format: functional
[24] = test system: Staphylococcus aureus; assay: Antibacterial activity against methicillin-resistant Staphylococcus aureus clinical isolate 1105183 cono7 after 16 to 20 hrs by broth microdilution method; format: functional; outline: as §1
[25] = test system: Escherichia coli; assay: Antibacterial activity against drug-resistant NDM1 producing Escherichia coli clinical isolate CF-15-61 after 16 to 20 hrs by broth microdilution method; format: functional; outline: as §1
[26] = test system: Salmonella enterica; assay: Antibacterial activity against Salmonella enterica ATCC 13076 after 16 to 20 hrs by broth microdilution method; format: functional; outline: as §3
[27] = test system: Staphylococcus aureus; assay: Bactericidal activity against Staphylococcus aureus ATCC 29213 after 20 to 24 hrs; format: functional; conditions: read-out: MBC99.9
Outline: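 MBC: wells showing little or no turbidity in the broth microdilution MIC assay were plated (20 µL) on agar and incubated 20-24 h at 37 °C. MBC is the lowest concentration giving no colonies.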

[28] = test system: Staphylococcus aureus; assay: Disruption of 24 hrs cultured Staphylococcus aureus ATCC 29213 biofilm assessed as cell viability in biofilm at 8 ug/ml after 24 hrs by crystal violet staining-based assay (reference value: 15.96 log10CFU/ml); format: functional
[29] = test system: Klebsiella pneumoniae; assay: Antibacterial activity against drug-resistant carbapenemase producing Klebsiella pneumoniae clinical isolate KP-14-1 after 16 to 20 hrs by broth microdilution method; format: functional; outline: as §1

CCCCCCCC[N+](C)(C)CC(=O)Nc1ccc(C(=O)/C=C/c2ccccc2F)cc1.[Cl-] was tested, and the MIC [1] was 0.5 µg/mL, the MIC [2] was 4 µg/mL and the MIC [3] was 2 µg/mL. For the same molecule, the MBC [4] was 128 µg/mL, the MIC [5] was 2 µg/mL and the Activity [6] was “Dose-dependent effect”. For the same molecule, the MIC [7] was 8 µg/mL, the MIC [8] was 4 µg/mL and the MIC [9] was 4 µg/mL. It also gave an MIC [10] of 1 µg/mL, an MIC [11] of 4 µg/mL and an Activity [12] of 9.41 log10CFU/ml. It also gave an Activity [13] of 10.95 log10CFU/ml, an MIC [14] of 4 µg/mL and an MIC [15] of 1 µg/mL. The MBC [16] was 32 µg/mL, the Activity [17] was 8.95 log10CFU/ml and the Activity [18] was “Active”. For the same molecule, the MIC [19] was 8 µg/mL, the MIC [20] was 16 µg/mL and the MBC [21] was 16 µg/mL. The MIC [22] was 4 µg/mL, the Activity [23] was 13.93 log10CFU/ml and the MIC [24] was 1 µg/mL. It also gave an MIC [25] of 4 µg/mL, an MIC [26] of 4 µg/mL and an MBC [27] of 8 µg/mL. It also gave an Activity [28] of 11.696 log10CFU/ml and an MIC [29] of 8 µg/mL.
